Laboratory results taken from ChEMBL document CHEMBL1148471, “Synthesis of mono- and bisdihydrodipyridopyrazines and assessment of their DNA binding and cytotoxic properties” (J Med Chem, 2004).
Activity calls are given as the source filed them. No cut-off for these calls is given here.

Columns and labels:
L1210 [1] = experiment: Inhibitory concentration against L1210 murine leukemia cell line; assay type: functional, cell-based; conditions: Mus musculus
Procedure, shortened: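 L1210 cells grown in RPMI 1640 with 10% fetal calf serum, 2 mM L-glutamine, penicillin/streptomycin and 10 mM HEPES (pH 7.4). Cells exposed 48 h to graded concentrations (nine serial dilutions, triplicate). Viability read by microculture tetrazolium assay. IC50 = concentration reducing optical density by 50% versus untreated controls.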

L1210 [2] = experiment: Percentage of L1210 cell line in G2M-phase of cell cycle at 5 uM; assay type: functional, Mus musculus
Procedure, shortened: (§1)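 L1210 cells (2.5 × 10^5 cells/mL) incubated 21 h with compound at the stated concentration. Cells fixed in 70% ethanol, then stained 30 min at 20 °C in PBS with 100 µg/mL RNase and 25 µg/mL propidium iodide. Flow cytometry on 10^4 cells per sample, 488 nm excitation, 615 nm long-pass emission. Output is the percentage of cells in each cycle phase.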

L1210 [3] = experiment: Percentage of L1210 cell line in G2M-phase of cell cycle at 10 uM; assay type: functional, Mus musculus; procedure, shortened: as §1
L1210 [4] = experiment: Percentage of L1210 cell line in G2M-phase of cell cycle at 1 uM; assay type: functional, Mus musculus; procedure, shortened: as §1
L1210 [5] = experiment: Percentage of L1210 cell line in 8 N-phase of cell cycle at 1 uM; Toxic; assay type: toxicity, cell-based; conditions: mouse, l1210, 1 µM; procedure, shortened: as §1
L1210 [6] = experiment: Percentage of L1210 cell line in G2M-phase of cell cycle at 25 uM; assay type: functional, Mus musculus; procedure, shortened: as §1
L1210 [7] = experiment: Percentage of L1210 cell line in 8 N-phase of cell cycle at 5 uM; assay type: functional, Mus musculus; procedure, shortened: as §1
L1210 [8] = experiment: Percentage of L1210 cell line in 8 N-phase of cell cycle at 10 uM; assay type: functional, Mus musculus; procedure, shortened: as §1
L1210 [9] = experiment: Percentage of L1210 cell line in S-phase of cell cycle at 100 uM; assay type: functional, Mus musculus; procedure, shortened: as §1
L1210 [10] = experiment: Percentage of L1210 cell line in 8 N-phase of cell cycle at 1 uM; assay type: functional, Mus musculus; procedure, shortened: as §1
L1210 [11] = experiment: Percentage of L1210 cell line in 8 N-phase of cell cycle at 0.5 uM; assay type: functional, Mus musculus; procedure, shortened: as §1
L1210 [12] = experiment: Percentage of L1210 cell line in G2M-phase of cell cycle at 0.5 uM; assay type: functional, Mus musculus; procedure, shortened: as §1
L1210 [13] = experiment: Toxicity of compound was tested at 25 uM;Toxic; assay type: cell-based; conditions: mouse, l1210, 25 µM
L1210 [14] = experiment: Percentage of L1210 cell line in G2M-phase of cell cycle at 50 uM; assay type: functional, Mus musculus; procedure, shortened: as §1
L1210 [15] = experiment: Percentage of L1210 cell line in G2M-phase of cell cycle at 20 uM; assay type: functional, Mus musculus; procedure, shortened: as §1
L1210 [16] = experiment: Percentage of L1210 cell line in S-phase of cell cycle at 100 uM; NS = no specific effect (toxic at 5 uM); assay type: functional, cell-based; conditions: Mus musculus; procedure, shortened: as §1
L1210 [17] = experiment: Percentage of L1210 cell line in G1-phase of cell cycle at 25 uM; assay type: functional, Mus musculus; procedure, shortened: as §1
L1210 [18] = experiment: Percentage of L1210 cell line in S-phase of cell cycle at 100 uM; NS = no specific effect (toxic at 10 uM); assay type: functional, cell-based; conditions: Mus musculus; procedure, shortened: as §1
L1210 [19] = experiment: Percentage of L1210 cell line in G2M-phase of cell cycle at 100 uM; assay type: functional, Mus musculus; procedure, shortened: as §1
L1210 [20] = experiment: Percentage of L1210 cell line in S-phase of cell cycle at 100 uM; NS = no specific effect (toxic at 2 uM); assay type: functional, cell-based; conditions: Mus musculus; procedure, shortened: as §1
L1210 [21] = experiment: Percentage of L1210 cell line in G2M-phase of cell cycle at 2 uM; assay type: functional, Mus musculus; procedure, shortened: as §1

SMILES: CN1c2cccnc2N(C)c2nc(CNCCCNCCCCNCCCNCc3ccc4c(n3)N(C)c3ncccc3N4C)ccc21
- IC50 (L1210 [1]): 710 nM
- Activity (L1210 [2]): 72%

SMILES: CN(C)CCCN(C)Cc1ccc2c(n1)N(C)c1ncccc1N2C
- IC50 (L1210 [1]): 11500 nM

SMILES: CN(C)CCC(=O)NCc1ccc2c(n1)N(C)c1ncccc1N2C
- IC50 (L1210 [1]): 21100 nM

SMILES: CN(C)CCCNC(=O)c1ccc2c(n1)N(C)c1ncccc1N2C
- IC50 (L1210 [1]): 1700 nM
- Activity (L1210 [3]): 67%

SMILES: CN1c2cccnc2N(C)c2nc(CNCCCN)ccc21
- Activity (L1210 [4]): 65%
- IC50 (L1210 [1]): 140 nM
- Activity (L1210 [5]): Toxic

SMILES: CN(C)CCCNCc1ccc2c(n1)N(C)c1cccnc1N2C
- Activity (L1210 [6]): 39%
- IC50 (L1210 [1]): 9200 nM

SMILES: CN1c2cccnc2N(C)c2nc(CNCCCOCCCNCc3ccc4c(n3)N(C)c3ncccc3N4C)ccc21
- IC50 (L1210 [1]): 680 nM
- Activity (L1210 [2]): 78%
- Activity (L1210 [7]): 18%

SMILES: CN(C)CCNCc1ccc2c(n1)N(C)c1ncccc1N2C
- IC50 (L1210 [1]): 11300 nM
- Activity (L1210 [8]): 4%
- Activity (L1210 [3]): 47%

SMILES: CN1c2cccnc2N(C)c2cccnc21
- IC50 (L1210 [1]): 31100 nM
- Activity (L1210 [9]): 51%

SMILES: CN1c2cccnc2N(C)c2nc(CNCCCNCCCNCc3ccc4c(n3)N(C)c3ncccc3N4C)ccc21
- Activity (L1210 [4]): 65%
- IC50 (L1210 [1]): 360 nM
- Activity (L1210 [10]): 18%

SMILES: CN(C)CCCCNCc1ccc2c(n1)N(C)c1ncccc1N2C
- Activity (L1210 [11]): 32%
- IC50 (L1210 [1]): 140 nM
- Activity (L1210 [12]): 54%

SMILES: CN(C)CCCNCc1ccc2c(n1)N(C)c1ncccc1N2C
- Activity (L1210 [4]): 66%
- IC50 (L1210 [1]): 170 nM
- Activity (L1210 [10]): 14%

SMILES: CN(C)CCCCCNCc1ccc2c(n1)N(C)c1ncccc1N2C
- Activity (L1210 [13]): Toxic
- IC50 (L1210 [1]): 500 nM

SMILES: CN1c2ccc(C=O)nc2N(C)c2cccnc21
- Activity (L1210 [14]): 90%
- IC50 (L1210 [1]): 21600 nM

SMILES: CN1c2cccnc2N(C)c2nc(C=O)ccc21
- IC50 (L1210 [1]): 20000 nM

SMILES: CN1c2cccnc2N(C)c2nc(CNCCNCCNCCNCc3ccc4c(n3)N(C)c3ncccc3N4C)ccc21
- Activity (L1210 [15]): 70%
- IC50 (L1210 [1]): 4100 nM

SMILES: CN1c2cccnc2N(C)c2nc(CNCCNCc3ccc4c(n3)N(C)c3ncccc3N4C)ccc21
- IC50 (L1210 [1]): 2700 nM
- Activity (L1210 [3]): 79%

SMILES: CN1c2cccnc2N(C)c2nc(CNCCCCCCCNCc3ccc4c(n3)N(C)c3ncccc3N4C)ccc21
- Activity (L1210 [16]): inactive
- IC50 (L1210 [1]): 710 nM

SMILES: CN(C)CCNCc1ccc2c(n1)N(C)c1cccnc1N2C
- Activity (L1210 [17]): 55%
- IC50 (L1210 [1]): 26700 nM

SMILES: CN1c2cccnc2N(C)c2nc(CNCCCNCc3ccc4c(n3)N(C)c3ncccc3N4C)ccc21
- Activity (L1210 [4]): 68%
- IC50 (L1210 [1]): 430 nM

SMILES: CN(CCCNCc1ccc2c(n1)N(C)c1cccnc1N2C)CCCNCc1ccc2c(n1)N(C)c1cccnc1N2C
- IC50 (L1210 [1]): 3500 nM
- Activity (L1210 [18]): inactive

SMILES: CN1c2ccc(CNCCCNCc3ccc4c(n3)N(C)c3cccnc3N4C)nc2N(C)c2cccnc21
- IC50 (L1210 [1]): 4000 nM
- Activity (L1210 [18]): inactive

SMILES: CN1c2cccnc2N(C)c2nc(CNCCCCNCc3ccc4c(n3)N(C)c3ncccc3N4C)ccc21
- Activity (L1210 [16]; in the assay text read “at 5 uM” for “at 100 uM”): inactive
- IC50 (L1210 [1]): 1700 nM

SMILES: CN1c2cccnc2N(C)c2ncccc21
- IC50 (L1210 [1]): 34000 nM
- Activity (L1210 [9]): 49%
- Activity (L1210 [19]): 34%

SMILES: CN1c2ccc(CNCCCCCCCNCc3ccc4c(n3)N(C)c3cccnc3N4C)nc2N(C)c2cccnc21
- Activity (L1210 [20]): inactive
- IC50 (L1210 [1]): 500 nM

SMILES: CN1c2cccnc2N(C)c2nc(CNCCCNCc3ccc4c(n3)N(C)c3cccnc3N4C)ccc21
- IC50 (L1210 [1]): 480 nM
- Activity (L1210 [21]): 66%
